Source: paper PMC7065716 (International Journal of Nanomedicine, 2020)
Where “and” joins values, the source holds several entries; their conditions need not be identical. Identical values can stand only once. Counter-ions that a name gives are not always drawn. Each block holds one compound with its values, some of them ahead of it.

What was measured:
[1] = tested on: cartilage oligomeric matrix protein (COMP); assay: CFA-induced RA in rats: serum COMP; assay type: in vivo, female Wister albino rats; conditions: treated day 13-27, serum day 28
In short: (§1)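 Arthritis induced as three 0.4 mL subcutaneous plantar CFA injections (days 1, 4, 7); treatments given days 13–27 as topical gel 1 g/day on 4 cm2 shaved dorsum or oral 10 mg/kg/day. Eight rats per group. Day 28, 24 h after last dose, retro-orbital blood under diethyl ether; serum separated at 3000 rpm for 30 min, stored −20°C, assayed by ELISA kit. One-way ANOVA with Tukey test.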

IL-6 = assay: CFA-induced RA in rats: serum IL-6; assay type: in vivo, female Wister albino rats; conditions: treated day 13-27, serum day 28, listed as oral DH
In short: as §1

In vitro DH release = assay type: physicochemical; conditions: dialysis bag, pH 5.5, 37 °C
In short: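 Formulation or free drug solution (3 mg drug equivalent) held in a cellophane dialysis bag (MWCO 12,000) wrapped on a cylinder. Bag placed in 30 mL PBS, pH 5.5, at 37 ± 0.5 °C, stirred 50 rpm. 3 mL sampled at 1, 2, 3, 5, 6, 7 and 8 h and replaced. UV read at 292 nm. Run in triplicate, mean ± SD, cumulative % released.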

CFA-induced RA in rats [2] = assay: CFA-induced RA in rats: histopathology of knee joints, spleen and liver; assay type: in vivo, female Wister albino rats; conditions: H&E
In short: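 CFA (0.4 mL) injected subcutaneously into hind-limb plantar surface on days 1, 4 and 7 in female rats, 180–200 g, 8 per group. From day 13 to 27: topical gel 1 g/day on 4 cm2 shaved dorsum, oral 10 mg/kg/day, or reference oral drug 0.1 mg/kg/day. On day 28, under pentobarbitone 50 mg/kg i.p., three knee joints per group plus spleen and liver fixed in 10% formalin saline for 24 h, H&E-stained and read by pathologist.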

[3] = Pharmacokinetic analysis in rats; assay type: in vivo; conditions: Wister albino, rat, plasma, 10 mg/kg
In short: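 Rats (200–250 g, six per group) fasted 10 h, then dosed 10 mg/kg by oral gavage or as 1 g gel on 4 cm2 shaved dorsum. Retro-orbital blood (0.5 mL, heparinized) taken 0.25–24 h; plasma stored −20°C. Plasma spiked with internal standard, extracted with tert-butyl methyl ether, reconstituted in acetonitrile:0.1% formic acid (80:20), analysed by LC-MS/MS on C18. Non-compartmental analysis; AUC by trapezoidal rule.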

[4] = cited from earlier work
CFA-induced RA in rats [5] = assay: CFA-induced RA in rats: radiographic analysis; assay type: in vivo, female Wister albino rats; conditions: day 28
Ex vivo skin permeation = assay type: in vitro ADME, rat
In short: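 Franz cell, 5.0 cm2 permeation area, 100 mL distilled-water receiver. Shaved rat skin mounted stratum corneum up. Donor: vesicle formulation equivalent to 3 mg drug, or drug solution as control. Run at 37 ± 2 °C, 100 rpm, 24 h, sampling at 1–24 h with medium replaced. UV read at 292. Lag time from x-intercept of the linear portion of the cumulative µg/cm2-versus-time plot; Jss (µg/cm2/h) and Kp (cm/h) calculated.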

[6] = tested on: anti-cyclic citrullinated peptide antibody (anti-CCP); assay: CFA-induced RA in rats: serum anti-CCP; assay type: in vivo, female Wister albino rats; conditions: treated day 13-27, serum day 28
In short: as §1

DH released in the first 3 h (In vitro DH release): approximately 95%
AUC(0-inf) ([3]; oral): 0.734 µg·h/mL
Cmax ([3]; oral): 0.198 µg/mL
AUC(0-inf) ([3]; po): 0.734 ± 0.0511 µg·h/mL
AUC(0-t) ([3]; po): 0.701 ± 0.0258 µg·h/mL
Cmax ([3]; po): 0.198 ± 0.0164 µg/mL
MRT ([3]; po): 5.74 ± 1.56 h
Tmax ([3]; po): 1.5 ± 0.06 h
half-life ([3]; po): 5.46 ± 2.87 h
Papp (Ex vivo skin permeation; rat): 9.44 nm/s
Lag Time (Ex vivo skin permeation; rat skin, Franz cell): 91.10 ± 20.67 min
Y5: Q24, cumulative amount permeated/unit area in 24 h (Ex vivo skin permeation; rat skin, Franz cell, 37 °C, 24 h): 135.6±17.0 µg/cm2
Jss (drug flux, steady state) (Ex vivo skin permeation; rat skin, Franz cell, listed as DH solution): 5.6±0.7 µg/cm2.h and 5.65± 0.71 µg/cm2.h
Structure (SMILES): CN(C)[C@@H](CCOc1cccc2ccccc12)c1ccccc1 [DH, Dapoxetine hydrochloride]
COMP (serum) [1]: 70.30 ± 5.73^a, b, c, d, e pg/mL
IL-6 (serum) (IL-6): no significant effect
knee joint histopathology (CFA-induced RA in rats [2]): rough cerrated articular surface
liver histopathology (CFA-induced RA in rats [2]): marked congestion of central veins
spleen histopathology (CFA-induced RA in rats [2]): marked activation in the macrophage in the white pulb
elimination half-life [4]: 1.31 h
radiographic findings (CFA-induced RA in rats [5]): significant and comparable inhibition of soft tissues swelling
Anti-CCP (serum) [6]: 4.64 ± 0.15^a, b, c, d, e ng/mL

Structure (SMILES): CN(Cc1cnc2nc(N)nc(N)c2n1)c1ccc(C(=O)N[C@@H](CCC(=O)O)C(=O)O)cc1 [MTX, methotrexate]
radiographic findings (CFA-induced RA in rats [5]): almost normal soft tissue with disappearance of inflammatory signs
Anti-CCP (serum) [6]: 4.00 ± 0.03^a, b, c ng/mL
